# In ChEMBL document CHEMBL4265933, “Rationally designed divalent caffeic amides inhibit amyloid-β fibrillization, induce fibril dissociation, and ameliorate cytotoxicity” (Eur J Med Chem, 2018):
# pIC50: −log10 of the molar value. Activity calls are given as the source filed them. No cut-off for these calls is given here.
# Experiments:
# [1] = biological target: T1, Amyloid-beta precursor protein (Homo sapiens, UniProt P05067); test: Inhibition of amyloid beta (1 to 42) (unknown origin) assessed as fibril formation at 10 uM incubated with agitation for 1 min every hr measured over 80 hrs by thioflavin-T assay relative to control; set-up: scale not given: the % may be the effect or the level left
# T1 sequence (P05067 whole entry): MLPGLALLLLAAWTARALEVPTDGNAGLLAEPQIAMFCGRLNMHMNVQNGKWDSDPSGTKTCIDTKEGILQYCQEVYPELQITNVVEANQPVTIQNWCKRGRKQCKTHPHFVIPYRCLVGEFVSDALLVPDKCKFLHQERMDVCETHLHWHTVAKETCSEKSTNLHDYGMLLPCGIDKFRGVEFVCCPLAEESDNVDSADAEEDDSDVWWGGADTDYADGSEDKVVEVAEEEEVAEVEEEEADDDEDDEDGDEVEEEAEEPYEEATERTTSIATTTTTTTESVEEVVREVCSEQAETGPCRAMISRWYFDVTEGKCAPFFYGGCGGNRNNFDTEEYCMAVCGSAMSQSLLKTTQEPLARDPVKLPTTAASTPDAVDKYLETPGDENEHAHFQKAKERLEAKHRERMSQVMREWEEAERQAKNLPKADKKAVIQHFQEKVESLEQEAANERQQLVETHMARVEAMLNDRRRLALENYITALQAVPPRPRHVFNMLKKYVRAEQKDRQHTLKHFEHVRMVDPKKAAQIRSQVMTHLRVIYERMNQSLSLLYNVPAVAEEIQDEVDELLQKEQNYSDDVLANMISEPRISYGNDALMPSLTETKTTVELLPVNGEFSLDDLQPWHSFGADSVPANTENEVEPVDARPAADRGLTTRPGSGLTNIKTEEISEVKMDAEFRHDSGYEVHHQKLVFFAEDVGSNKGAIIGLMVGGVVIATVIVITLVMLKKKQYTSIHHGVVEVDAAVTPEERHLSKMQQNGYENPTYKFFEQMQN
# [2] = biological target: T1, Amyloid-beta precursor protein; test: Inhibition of amyloid beta (1 to 42) fibrillization (unknown origin) at 12.5 to 25 uM incubated with agitation for 1 min every hr measured over 80 hrs by transmission electron microscopy
# Summary of the method: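 End-point Aβ(1–42) products after 80 h ThT incubation (50 µM peptide, 37 °C) with 12.5 or 25 µM compound were applied to Formvar carbon-coated copper grids for 5 min. Grids were water-washed and stained with 2% uranyl acetate. Imaging was by TEM at 120 kV.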
# Caenorhabditis elegans [3] = test: Protection against amyloid beta aggregation-induced paralysis in Caenorhabditis elegans CL4176 assessed as median survival time of worms at 40 uL pretreated with compound at 16 degC for 20 hrs followed by raising temperature to 25 degC (reference value: 42.2 hrs); type: functional
# SH-SY5Y [4] = test: Neuroprotective activity against amyloid beta (1 to 42 residues) induced cytotoxicity in human SH-SY5Y cells assessed as protection against amyloid beta (1 to 42 residues) induced decrease in cell viability at 0.01 uM after 24 hrs by LDH assay relative to control; type: functional
# Summary of the method: (§1)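 SH-SY5Y cells (DMEM/F12, 5% FBS, 37 °C, 5% CO2) were seeded at 10,000 cells/well for 24 h, then switched to serum-free medium. Cells received 10 µL end-point Aβ(1–42) ThT-assay product (peptide co-incubated with compound) for 24 h. Cleared medium was incubated with LDH substrate 30 min at room temperature, dark, and read at 490 nm. Cell-free background was subtracted; 2% Triton X-100 lysis set 100% cytotoxicity. Triplicate.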
# SH-SY5Y [5] = test: Neuroprotective activity against amyloid beta (1 to 42 residues) induced cytotoxicity in human SH-SY5Y cells assessed as protection against amyloid beta (1 to 42 residues) induced decrease in cell viability at 25 uM after 24 hrs by LDH assay relative to control; type: functional; summary of the method: as §1
# SH-SY5Y [6] = test: Neuroprotective activity against amyloid beta (1 to 42 residues) induced cytotoxicity in human SH-SY5Y cells assessed as protection against amyloid beta (1 to 42 residues) induced decrease in cell viability after 24 hrs by LDH assay; type: functional, cell-based; summary of the method: as §1
# [7] = biological target: T1, Amyloid-beta precursor protein; test: Inhibition of amyloid beta (1 to 42) fibrillization (unknown origin) incubated with agitation for 1 min every hr measured over 80 hrs by thioflavin-T assay
# Caenorhabditis elegans [8] = test: Protection against amyloid beta aggregation-induced paralysis in Caenorhabditis elegans CL4176 assessed as survival rate of worms at 40 uL pretreated with compound at 16 degC for 20 hrs followed by raising temperature to 25 degC and measured at 26 hrs relative to control; type: functional
# Summary of the method: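 About 130 eggs of transgenic C. elegans CL4176 (muscle myo-3p::Aβ(1–42)) were grown at 16 °C on NGM plates with E. coli OP50. Plates were pretreated with 40 µL of a 6.27 mM compound solution; nematode growth medium served as buffer control. Temperature was raised to 25 °C at L4. Unparalysed worms (~100–130 per condition) were counted every 2 h. Five trials.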
# [9] = biological target: T1, Amyloid-beta precursor protein; test: Disaggregation of amyloid beta (1 to 42 residues) (unknown origin) preformed fibrils incubated with agitation for 1 min every hr measured over 80 hrs by thioflavin-T assay
# Summary of the method: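 Preformed Aβ(1–42) fibrils (25 μM; peptide in DMSO diluted into 20 mM PB pH 7.4, shaken at least 4 days) mixed with compound at 0–100 μM and 5 μM ThT. Incubated at 37 °C with 1 min agitation hourly. Fluorescence read at ex 442/em 485 nm, buffer background subtracted. Final signal normalized to fibrils alone; triplicate; IC50 fitted to Y=100/(1+10^(X−LogIC50)).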
# [10] = biological target: T1, Amyloid-beta precursor protein; test: Inhibition of amyloid beta (1 to 42) (unknown origin) assessed as fibril formation at 25 uM incubated with agitation for 1 min every hr measured over 80 hrs by thioflavin-T assay relative to control; set-up: scale not given: the % may be the effect or the level left
# Summary of the method: (§2)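 Synthetic Aβ(1–42) taken up in DMSO, diluted to 50 μM in 20 mM PB pH 7.4 (final DMSO 1.5%) with 5 μM ThT, compound 0.01–100 μM. Incubated at 37 °C with 1 min agitation hourly for 80 h. ThT read at ex 442/em 485 nm. The 80 h signal, buffer-subtracted, normalized to Aβ alone. Independent triplicates, SEM; IC50 fitted to Y=100/(1+10^(X−LogIC50)).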
# [11] = biological target: T1, Amyloid-beta precursor protein; test: Inhibition of amyloid beta (1 to 42) (unknown origin) assessed as fibril formation at 100 uM incubated with agitation for 1 min every hr measured over 80 hrs by thioflavin-T assay relative to control; set-up: scale not given: the % may be the effect or the level left; summary of the method: as §2
# SH-SY5Y [12] = test: Neuroprotective activity against preformed amyloid beta (1 to 42 residues) fibril induced cytotoxicity in human SH-SY5Y cells assessed as protection against amyloid beta (1 to 42 residues) induced cell viability at 50 uM after 24 hrs by LDH assay (reference value: 17%); type: functional
# Summary of the method: (§3)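 Preformed fibrils: 0.1 mg Aβ(1–42) in 6 µL DMSO was diluted into 880 µL 20 mM PB pH 7.4 and shaken ≥4 days. Fibrils were then held with 0, 25, 50 or 100 µM compound. SH-SY5Y cells in serum-free medium received 10 µL sample for 24 h. LDH release was read at 490 nm, background-subtracted, and normalized to 2% Triton X-100 lysis as 100%.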
# [13] = biological target: T1, Amyloid-beta precursor protein; test: Disaggregation of amyloid beta (1 to 42 residues) (unknown origin) preformed fibrils at 100 uM measured on day 14 by transmission electron microscopy
# Summary of the method: (§4)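 Aβ(1–42) made by Fmoc solid-phase synthesis and HPLC-purified. Fibrils preformed by dissolving 0.1 mg peptide in DMSO, diluting in 20 mM PB pH 7.4, and shaking for at least 4 days. Fibrils mixed with compound (100 μM), sampled at time 0 or after 14 days, placed on carbon-coated grids, stained with 2% uranyl acetate and imaged by TEM at 120 kV.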
# SH-SY5Y [14] = test: Neuroprotective activity against preformed amyloid beta (1 to 42 residues) fibril induced cytotoxicity in human SH-SY5Y cells assessed as protection against amyloid beta (1 to 42 residues) induced cell viability at 100 uM after 24 hrs by LDH assay (reference value: 17%); type: functional; summary of the method: as §3
# [15] = biological target: T1, Amyloid-beta precursor protein; test: Disaggregation of amyloid beta (1 to 42 residues) (unknown origin) preformed fibrils at 100 uM measured immediately by transmission electron microscopy; summary of the method: as §4
# SH-SY5Y [16] = test: Neuroprotective activity against preformed amyloid beta (1 to 42 residues) fibril induced cytotoxicity in human SH-SY5Y cells assessed as protection against amyloid beta (1 to 42 residues) induced decrease in cell viability at 25 uM after 24 hrs by LDH assay; type: functional, cell-based; summary of the method: as §3
# [17] = biological target: T1, Amyloid-beta precursor protein; test: Disaggregation of amyloid beta (1 to 42 residues) (unknown origin) preformed fibrils up to 100 uM measured on day 14 by Western blot analysis
# Summary of the method: (§5)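 Preformed Aβ(1–42) fibrils incubated with compound at 0, 25, 50 or 100 μM for 0 or 14 days. Samples (20 μL plus SDS sample buffer) run on native 13% Tris-tricine gel without SDS, transferred to nitrocellulose at 250 mA for 75 min at 4 °C, blocked in 5% milk, probed with 4G8 and 6E10 plus anti-mouse IgG, ECL detection.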
# [18] = biological target: T1, Amyloid-beta precursor protein; test: Inhibition of amyloid beta (1 to 42) (unknown origin) assessed as fibril formation at 3.1 uM incubated with agitation for 1 min every hr measured over 80 hrs by thioflavin-T assay relative to control; set-up: scale not given: the % may be the effect or the level left; summary of the method: as §2
# [19] = biological target: T1, Amyloid-beta precursor protein; test: Inhibition of amyloid beta (1 to 42) (unknown origin) assessed as fibril formation up to 100 uM incubated with agitation for 1 min every hr measured over 80 hrs by thioflavin-T assay
# Summary of the method: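 Synthetic Aβ(1–42) was dissolved in DMSO and diluted to 50 µM in 20 mM phosphate buffer, pH 7.4 (1.5% final DMSO), with 5 µM ThT. Compound was added at 0.01–100 µM and samples were held at 37 °C, agitated 1 min hourly. Fluorescence (ex 442, em 485 nm) was read over 80 h. Background-subtracted 80 h signal was normalized to Aβ alone and fit to Y=100/(1+10^(X−LogIC50)). Triplicate, SEM.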
# [20] = biological target: T1, Amyloid-beta precursor protein; test: Disaggregation of amyloid beta (1 to 42 residues) (unknown origin) preformed fibrils up to 100 uM measured immediately by Western blot analysis; summary of the method: as §5
compound,measurement,setting,value
O=C(/C=C/c1ccc(O)c(O)c1)NCCCc1cn(Cc2ccc(-c3ccc(Cn4cc(CCCNC(=O)/C=C/c5ccc(O)c(O)c5)nn4)cc3)cc2)nn1,Activity,[1],112%
C#CCNC(=O)[C@@H](Cc1ccc(O)c(O)c1)OC(=O)/C=C/c1ccc(O)c(O)c1,Activity,[1],107%
O=C(/C=C/c1ccc(O)c(O)c1)O[C@H](Cc1ccc(O)c(O)c1)C(=O)NCc1cn(Cc2ccc(-c3ccc(Cn4cc(CNC(=O)[C@@H](Cc5ccc(O)c(O)c5)OC(=O)/C=C/c5ccc(O)c(O)c5)nn4)cc3)cc2)nn1,Activity,[1],65.1%
O=C(/C=C/c1ccc(O)c(O)c1)NCCOCCOCCNC(=O)/C=C/c1ccc(O)c(O)c1,inhibition,[2],inactive
same,Activity,[1],64.7%
O=C(/C=C/c1ccc(O)c(O)c1)NCc1cn(Cc2ccc(Cn3cc(CNC(=O)/C=C/c4ccc(O)c(O)c4)nn3)cc2)nn1,Activity,[1],76.5%
C#CCCCCNC(=O)/C=C/c1ccc(O)c(O)c1,Activity,[1],67.6%
COc1cc(/C=C/C(=O)CC(=O)/C=C/c2ccc(O)c(OC)c2)ccc1O [CURCUMIN],inhibition,[2],Active
same,MST,Caenorhabditis elegans [3],25.7 h
same,Activity,SH-SY5Y [4],inactive
same,Activity,SH-SY5Y [5],20%
same,Activity,SH-SY5Y [6],Dose-dependent effect
same,inhibition,[7],Dose-dependent effect
O=C(/C=C/c1ccc(O)c(O)c1)NCCCCc1cn(Cc2ccc(-c3ccc(Cn4cc(CCCCNC(=O)/C=C/c5ccc(O)c(O)c5)nn4)cc3)cc2)nn1,Activity,[1],61.8%
O=C(/C=C/c1ccc(O)c(O)c1)O[C@H](Cc1ccc(O)c(O)c1)C(=O)O,Activity,[1],79.1%
O=C(/C=C/c1ccc(O)c(O)c1)NCc1cn(Cc2ccc(-c3ccc(Cn4cc(CNC(=O)/C=C/c5ccc(O)c(O)c5)nn4)cc3)cc2)nn1,Activity,[1],88.2%
O=C(/C=C/c1ccc(O)c(O)c1)CC(=O)/C=C/c1ccc(O)c(O)c1,Activity,[1],11.5%
O=C(/C=C/c1ccc(O)c(O)c1)NCCOCCOCCOCCOCCOCCNC(=O)/C=C/c1ccc(O)c(O)c1,inhibition,[2],inactive
same,Activity,[1],67.6%
C#CCCCNC(=O)/C=C/c1ccc(O)c(O)c1,Activity,[1],135%
O=C(/C=C/c1ccc(O)c(O)c1)NCCOCCOCCOCCOCCNC(=O)/C=C/c1ccc(O)c(O)c1,inhibition,[2],inactive
same,Activity,[1],61.8%
O=C(/C=C/c1ccc(O)c(O)c1)NCCOCCOCCOCCNC(=O)/C=C/c1ccc(O)c(O)c1,inhibition,[2],inactive
same,Activity,[1],79.4%
C#CCNC(=O)/C=C/c1ccc(O)c(O)c1,Activity,[1],79.4%
O=C(/C=C/c1ccc(O)c(O)c1)NCCCNC(=O)/C=C/c1ccc(O)c(O)c1,fold change (FC),Caenorhabditis elegans [8],2.5
same,Activity,[9],Dose-dependent effect
same,pIC50,[9],5.38
same,Activity,[10],8%
same,Activity,[11],1%
same,inhibition,[2],Active
same,Activity,SH-SY5Y [12],12%
same,Activity,[13],Active
same,Activity,SH-SY5Y [14],9%
same,Activity,[15],inactive
same,MST,Caenorhabditis elegans [3],27.3 h
same,Activity,SH-SY5Y [16],inactive
same,Activity,[1],52.9%
same,Activity,[17],Active
same,Activity,[18],60%
same,Activity,SH-SY5Y [4],19%
same,Activity,SH-SY5Y [5],34%
same,inhibition,[19],Active
same,Activity,SH-SY5Y [6],Dose-dependent effect
same,Activity,[20],inactive
same,pIC50,[7],5.31
same,inhibition,[7],Dose-dependent effect
O=C(O)/C=C/c1ccc(O)c(O)c1 [CAFFEIC ACID],inhibition,[2],Active
same,MST,Caenorhabditis elegans [3],26.3 h
same,Activity,[1],91.2%
same,Activity,SH-SY5Y [4],5%
same,Activity,SH-SY5Y [5],20%
same,Activity,SH-SY5Y [6],Dose-dependent effect
same,pIC50,[7],4.81
same,inhibition,[7],Dose-dependent effect
